Hits are enriched below; roughly 4.8% of the tested compounds scored in any of these assays.
Mdm2 MdmX PPI – inhibitors of human Mdm2-MdmX association, primary screen, cell-based, luminescence, split luciferase, SaOS-2, uHTS; Protein Mdm4 (Homo sapiens) + E3 ubiquitin-protein ligase Mdm2 (Homo sapiens), …; SaOS-2 split-luciferase Mdm2/MdmX complementation; inhibition, % at 8 µM; actives 3% (n = 330,000); AID 485346, 2010;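 active = inhibition of at least 50% at 8 µM in the primary screen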
Target sequence (O15151 whole entry, looked up): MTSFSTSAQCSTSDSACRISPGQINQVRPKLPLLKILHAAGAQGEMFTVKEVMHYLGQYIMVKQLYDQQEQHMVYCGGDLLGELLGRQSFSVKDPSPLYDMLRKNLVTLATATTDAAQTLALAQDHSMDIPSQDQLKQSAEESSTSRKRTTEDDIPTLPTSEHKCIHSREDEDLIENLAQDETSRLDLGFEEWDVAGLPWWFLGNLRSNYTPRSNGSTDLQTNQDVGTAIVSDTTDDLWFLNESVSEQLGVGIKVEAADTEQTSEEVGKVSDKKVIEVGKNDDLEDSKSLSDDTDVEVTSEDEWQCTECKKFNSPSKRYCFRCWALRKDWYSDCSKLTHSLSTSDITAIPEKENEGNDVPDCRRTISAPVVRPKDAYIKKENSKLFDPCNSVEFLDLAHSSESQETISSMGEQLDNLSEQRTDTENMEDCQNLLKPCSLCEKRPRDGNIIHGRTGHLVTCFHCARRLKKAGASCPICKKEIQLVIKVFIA
Target sequence (Q00987 whole entry, looked up): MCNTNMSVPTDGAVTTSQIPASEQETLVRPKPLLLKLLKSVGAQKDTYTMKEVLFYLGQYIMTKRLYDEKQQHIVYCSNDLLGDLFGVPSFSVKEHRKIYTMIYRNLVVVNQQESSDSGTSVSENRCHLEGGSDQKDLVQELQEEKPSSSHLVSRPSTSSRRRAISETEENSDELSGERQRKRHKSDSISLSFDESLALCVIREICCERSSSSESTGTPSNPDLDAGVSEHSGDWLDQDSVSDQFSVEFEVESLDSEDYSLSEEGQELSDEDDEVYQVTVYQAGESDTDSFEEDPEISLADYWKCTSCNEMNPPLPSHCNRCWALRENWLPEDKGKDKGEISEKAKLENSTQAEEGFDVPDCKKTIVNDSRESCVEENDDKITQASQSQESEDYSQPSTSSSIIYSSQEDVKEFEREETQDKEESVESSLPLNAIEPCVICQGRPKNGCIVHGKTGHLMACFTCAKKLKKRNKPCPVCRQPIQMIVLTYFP
Beta cell apopt – inhibitors of cytokine-induced beta cell apoptosis, primary screen, luminescence; INS-1E cytokine-induced death, ATP luminescence, 48 h; percent of positive-control rescue, neutral wells zero; AID 435005, 2010; protection from apoptosis, % (test concentration not listed); actives 0.8% (n = 300,000);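 active = Every replicate reaches about 75%, or at least half do and their mean reaches it too, limit read from the data; inconclusive = At least half of replicates reach the limit but their mean does not; inactive = Under half of replicates reach the limit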;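 also: 0% = cytokine-treated negative control wells and 100% = positive control rescue; higher means more ATP so stronger rescue from cytokine killing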
SKKanGAS inh – S. pyogenes SKKanGAS growth inhibitors in kanamycin, primary screen, streptokinase expression inhibitor project, SKKanGAS strain, BacTiter-Glo luminescence; 6 h; inhibition, % at 7.5 µM; actives 1.3% (n = 300,000); AID 1662, 2009;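 active = mean replicate score, as percent of positive control median, at least 50; inconclusive = mean below 50 but one replicate at or above 50; inactive = mean and every replicate below 50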;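 also: strain carries kanamycin resistance gene driven by streptokinase promoter and grows in 40 µg/ml kanamycin; loss of luminescence reflects streptokinase promoter inhibition or plain growth inhibition; 0% = median of DMSO wells and 100% = positive control at its reference dose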
UPR XBP1 act – activators of adaptive XBP1 UPR arm, primary screen, cell-based, CHO-XBP1 luciferase reporter, luminescence, uHTS; IRE1-XBP1 UPR activation; percent of tunicamycin response, DMSO as zero; activation, % at 20 µM; AID 463104, 2010; actives 0.33% (n = 330,000);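 active = versus positive control, 20 µM dose yields 30% or more activation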;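 also: 100% = tunicamycin at 10 µg/mL and 0% = DMSO only wells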
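Material: CHO cell line with stable XBP1 luciferase reporter; schedule: 16-18 h cell attachment at 37 °C, then 6 h compound exposure; signal: glow luminescence from Steady-Glo reagent; medium: serum-containing F12 medium, 10% FBS; benchmarks: tunicamycin 10 µg/mL and vehicle-only wells; read-out: percent activation relative to tunicamycin reference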
CSC inhib – cancer stem cell viability inhibitors, primary screen, luminescence | actives 1.1% (n = 300,000) | AID 2717, 2010 | cancer stem cell-like cells viability | inhibition, % at 7.5 µM; in the data active = inhibition above about 75%; inconclusive = no clear call, values can overlap the other calls; tested in HMLE shEcad cells
UPR CHOP act – activators of apoptotic CHOP UPR arm, primary screen, cell-based, CHO-CHOP luciferase reporter, luminescence, uHTS | actives 0.34% (n = 330,000) | AID 449763, 2010 | activation, % at 10 µM | UPR activation; percent of tunicamycin response over DMSO baseline;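 active = at 10 µM dose, activation of 40% or more, normalized to positive control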;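 also: 100% = tunicamycin at 10 µg/mL and 0% = DMSO alone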
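Assay system: CHO cells with stable CHOP pathway luciferase reporter; Buffer or medium: F12 plus 10% serum; Times: 16-18 h cell attachment, then 6 h compound exposure, 37 °C; Signal: luciferase luminescence; Read-out basis: percent activation relative to tunicamycin control; Control set: tunicamycin high control, DMSO low control.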
* marks the source's active call; other numbers are inactive results; ? = inconclusive; . = no result given.

SMILES | Mdm2 MdmX PPI | Beta cell apopt | SKKanGAS inh | UPR XBP1 act | CSC inhib | UPR CHOP act
O=C(CN(C(=O)c1ccccc1Cl)C1CCCCC1)Nc1ccc(Cl)c([N+](=O)[O-])c1 | 21 | 15 | 3 | 1 | 28 | 6
O=C(Cn1c(-c2ccccc2)c[n+]2ccsc12)c1ccccc1 | 8 | 15 | -1 | -5 | -5 | 0
Cc1cccc(C)c1OCc1cc(C(=O)N2CC3C[C@@H]4CC2C[C@H](C3)C4)no1 | -84 | 3 | 17 | -1 | 107* | 6
COc1ccc(Cl)cc1NC(=O)C1CC(c2ccccc2O)=NO1 (stereo not given) | 27 | 6 | -2 | 2 | -6 | 1
O=C(Nc1ncc(Cc2cccc(Cl)c2)s1)c1cccs1 | -42 | -1 | 95* | 6 | . | 3
O=C(/C=C\c1ccccc1)NCC(=O)N/N=C/c1ccc(O)cc1O | 24 | 9 | -2 | -4 | 104* | 0
O=[N+]([O-])c1ccc(N2CCCCC2)c(Cl)c1N1CCCCC1 | 4 | -5 | 93* | 0 | 10 | -1
CCCCCn1nc(C(=O)N(CC)c2c(N)n(CCCC)c(=O)[nH]c2=O)c2ccccc2c1=O | 8 | -7 | . | -2 | -1 | 0
Cc1ccc2[nH]c3c(N4CCc5ccccc5C4)ncnc3c2c1 | 39 | 101* | 34 | 6 | -8 | 10
O=C(c1ccc(Br)o1)N1N=C(c2ccc(Cl)cc2)CC1c1ccco1 (stereo not given) | 25 | 38 | 60* | 1 | 9 | 1
Cc1cc(NC(=O)C2CCCCC2C(=O)O)ccc1NC(=O)c1ccccc1 (stereo not given) | 2 | -4 | -6 | 4 | 10 | 0
O=C(N/N=C/c1c(O)n(-c2ccccc2Cl)c(=O)c2ccccc12)C1COc2ccccc2O1 (stereo not given) | 16 | 13 | 79* | 0 | 25 | 3
Cc1cc2cc(C)c3nnc(SCC(=O)NCc4ccco4)n3c2cc1C | 26 | 1 | 3 | 1 | -13 | 5
C/C(N)=C(/C#N)C(=O)COC(=O)c1cc(-c2ccc(Br)cc2)nc2ccccc12 | . | 1 | 70* | . | 49 | .
O=C(c1ccccc1)c1nn(-c2ccccc2)c(=O)cc1C(F)(F)F | 44 | . | -1 | -2 | 4 | 1
Cc1ccc(O)c(-c2cc(-c3cccc(Br)c3)n[nH]2)c1 | 41 | 14 | 100* | 6 | 12 | 4
CN(C)C(=O)c1ccc2c(c1[N+](=O)[O-])C(=O)c1ccccc1C2=O | 14 | 29 | 19 | -3 | 5 | 20
Cc1c(C(=O)Nc2nccs2)sc2nc(-c3cccs3)cc(C(F)(F)F)c12 | 42 | 35 | 95* | 4 | 25 | 1
CCOC(=O)Cc1csc(NC(=O)c2sc3nc4ccc(C)cc4cc3c2N)n1 | -2 | -2 | 11 | -2 | -3 | 3
Cc1ccc(NC(=S)N/N=C/c2c(C)[nH]c3ccccc23)cc1 | 25 | 10 | 4 | 2 | 97* | 2
C=CCN(CC=C)Cc1c(O)ccc2c(=O)c(-c3ccccc3)coc12 | 7 | 3 | -6 | 1 | -9 | -2
Cc1ccc2nc(N3C(=O)C(O)=C(C(=O)c4ccco4)C3c3cccs3)sc2c1 (stereo not given) | -79 | -1 | 52* | 3 | 34 | 3
c1ccc(-c2nnc(-c3ccccn3)nc2NC2CCCCC2)cc1 | 17 | 96* | 104* | 4 | -11 | 13
Nc1c(Cl)ncnc1N/N=C/c1ccc2ccccc2n1 | . | 113* | . | . | 102* | .
Cc1nn(Cc2ccc(C(=O)Nc3nc4c(C)cccc4s3)o2)c(C)c1Br | 8 | 7 | 58* | -2 | -11 | 1
SMILES | Mdm2 MdmX PPI | Beta cell apopt | SKKanGAS inh | UPR XBP1 act | CSC inhib | UPR CHOP act
Cc1ccc2nsnc2c1S(=O)(=O)N(Cc1ccco1)Cc1cc2cccc(C)c2[nH]c1=O | 35 | . | -1 | 3 | 33 | 2
Cc1ccc(Nc2nc(N)c3ccccc3n2)cc1Cl | -208 | . | 9 | 24 | . | 9
COc1ccc(CCNC(=O)c2cccc(S(=O)(=O)NC(C)c3ccccc3)c2)cc1 (stereo not given) | -16 | -3 | . | -2 | . | -3
Cc1cc(N2CCN(c3nc4ccccc4s3)CC2)n2ncnc2n1 | -11 | 87* | 1 | 5 | 1 | 6
CC(C)=CCOc1ccc([C@@H]2COc3c(ccc4c3C=CC(C)(C)O4)C2)c(O)c1 | 47 | 42 | 100* | -2 | 102* | 1
O=C(c1ccccc1)c1cc2ccc(O)cc2oc1=O | 3 | -3 | 62* | -2 | 7 | 2
O=C(NCCCN1CCCC1=O)C1CCN(S(=O)(=O)c2ccc(Cl)cc2)CC1 | -15 | -3 | . | -2 | . | 1
O=C(NNC(=S)NC(=O)c1cccnc1)c1ccc(F)cc1 | 12 | -3 | 28 | -2 | 1 | -1
Cc1ccnc(Nc2nc(-c3ccc(O)cc3)cs2)c1 | -28 | . | -2 | -3 | 17 | 6
CS(=O)(=O)c1ccc(Cl)c(NC(=O)CCN2C(=O)NC3(CCCC3)C2=O)c1 | 10 | -8 | . | 0 | 8 | 0
CCN(CC)CCN(C(=O)c1ccc(C(=O)c2ccccc2)cc1)c1nc2cc3c(cc2s1)OCO3 | 3 | -7 | -6 | -2 | -7 | -2
CCN1CCN(C(=O)c2ccc3c(c2)c(C)c(C)n3Cc2ccccc2)CC1 | 13 | -13 | 0 | 2 | 53 | 4
CC(C)(C)c1ccc(C(=O)N2CCN(C(=O)c3ccco3)CC2)cc1 | 16 | . | 50* | -2 | -1 | 0
CN(C)S(=O)(=O)c1cccc(C(=O)N=C2N=C3C=CC(Cl)=CN3Cc3ccccc32)c1 | -88 | 5 | 5 | 3 | 1 | 4
Nc1ccc2c(c1)COc1ccccc1O2 | 0 | -2 | 3 | 2 | 4 | 0
O=C(/C=C/c1cccc([N+](=O)[O-])c1)c1ccc([N+](=O)[O-])o1 | . | 133* | 86* | . | 42 | .
CC(=O)Nc1ccc(N2C(=O)CSC2c2ccccc2)cc1 (stereo not given) | -20 | -11 | -9 | -1 | -1 | -1
O=c1c2cc(Br)ccc2[nH]c(=S)n1Cc1ccccc1 | 30 | . | 17 | 1 | . | 0
COc1ccc(Cn2c(C)nc3c(c(=O)c4ccccc4n3C)c2=O)cc1 | 10 | -5 | 6 | -1 | -2 | 1
Cc1cc(C)c(OCC(=O)Nc2ccccc2N2CCCCC2)c(C)c1 | 20 | 8 | 80* | -3 | -6 | 1
CC1=C(C)CC(C(=O)NC2CCN(C(C)C)CC2)C(C(=O)O)C1 (stereo not given) | 14 | 8 | 3 | -3 | -15 | 0
CN(CC(=O)Nc1ccc(Cl)c(Cl)c1)CC(=O)Nc1ccc2c(c1)OCO2 | 2 | 1 | . | 0 | 80* | 2

Bioassay records (PubChem BioAssay)
